The list is not random: actives were taken first. Their share in the collection is about 5.1%.
STAT1 activator: increases IFN-gamma driven STAT1 reporter signal. NIH 3T3 STAT1-luciferase reporter, luminescence; 100% = IFN-gamma alone, no compound. activation (% of control), % at 5.5 µM. actives 2.6% (n = 200,000). AID 932;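 active means activation above the screen-wide mean activation plus 3 SD, cut at about 130% in these data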;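 further: raw ratio to IFN-gamma control signal so 100% means no change and 0% no light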
STAT1 inh: inhibitors of IFN-gamma induced STAT1 signaling. NIH 3T3 STAT1-luciferase reporter, luminescence. inhibition, % at 5.5 µM. actives 0.35% (n = 200,000);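 active means inhibition above a set limit, the mean inhibition across all tested compounds plus 3 SD, cut at about 34% in these data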;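 further: 0% = IFN-gamma with DMSO and 100% = IFN-gamma with 300 µM nifuroxazide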
APP 5'UTR act: APP 5'UTR luciferase reporter activation; SH-SY5Y APP 5'UTR luciferase reporter, luminescence; zero percent = DMSO vehicle wells; actives 1% (n = 190,000); activation, % at 2 µM; AID 1276;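 active means activation above a set limit, based on mean plus 3 SD of controls, cut at about 140% in these data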
STAT3 inh: inhibitors of IL-6 induced STAT3 signaling; inhibition, % at 5.5 µM; U3A cells, IL-6 STAT3-luciferase reporter, luminescence; host cell line lacks STAT1; actives 0.89% (n = 190,000);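 active means inhibition above the mean inhibition across all screened compounds plus 3 SD, cut at about 44% in these data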;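 further: 0% = DMSO only wells and 100% = 100 µM nifuroxazide control wells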
STAT3 activator: increases IL-6 driven STAT3 reporter signal. U3A cells, IL-6 STAT3-luciferase reporter, luminescence; 100% = signal with IL-6 EC80 alone. activation (% of control), % at 5.6 µM. actives 0.91% (n = 190,000);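 active means activation above the screen-wide mean of compound activation plus 3 SD, cut at about 130% in these data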;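 further: 0% = background luminescence of wells with medium and substrate only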
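System – human U3A cells carrying STAT3-luciferase construct · Probe or stimulus – Interleukin-6, 33 ng/mL · Schedule – compound 1 h, then IL-6 6 h at 37 °C · Signal – luminescence from STAT3-driven luciferase reporter · Evaluation – percent of IL-6-only median luminescence · Benchmarks – IL-6-only high control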
NF-kB expr up: raises NF-kB expression in human neuronal cells | NF-kB reporter expression; active compounds read high | fold change at 12.5 µM | actives 1.6% (n = 190,000) | AID 1239; in the data active means fold change above about 3.3
Numbers without * were called inactive; . = no result given.

SMILES	STAT1 activator	STAT1 inh	APP 5'UTR act	STAT3 inh	STAT3 activator	NF-kB expr up
CCCSc1nn2c(=O)c3ccccc3nc2s1	127	-29	82	20	82	3
CCC(CC)c1nnc(NC(=O)C2COc3ccccc3O2)s1 (stereo not given)	137*	-41	121	4	99	2
O=C(NCCc1ccccc1)c1cnc2sccn2c1=O	136*	-37	74	1	99	2
O=C(Nc1ccc(N2CCOCC2)c(Cl)c1)c1ccc(Cl)cc1	127	-31	49	14	96	1.9
Cn1c(C(=O)NCc2ccccn2)cc2c(=O)n3ccccc3nc21	133*	-37	17	14	91	1.9
Cc1ccccc1NC(=O)/C=C1\SC(=O)NC1=O	88	12	-15	2	100	1.4
O=C(Nc1ccc(N2CCN(C(=O)c3ccccc3)CC2)c(Cl)c1)c1ccco1	94	7	-2	19	89	0.56
CN(C)/C=C1/C(=O)N(c2ccc([N+](=O)[O-])cc2)N=C1c1ccccc1	144*	-49	42	-12	110	1.8
COc1cccc(C2=NOC(C(=O)N3CCOCC3)C2)c1 (stereo not given)	133*	-36	38	-4	108	2
COc1ccc2c(c1)C(=O)[C@@H](O)[C@H](c1ccc(OC)c(Br)c1)O2	106	-6	28	8	91	1.4
Cc1ccc2nc(NC(=O)c3ccccn3)sc2c1	19	89*	-22	98*	15	1.2
COCCNc1c(-c2cc3ccc(C)c(C)c3[nH]c2=O)nc2ccccn12	130*	-34	121	10	93	2.2
O=c1c2sccc2n(Cc2cccc(F)c2)c(=O)n1-c1ccc(F)cc1	105	-5	12	-2	105	1.1
N#C/C(=C\c1ccccc1)c1ccccn1	130*	-32	46	8	94	1.9
Cc1oc(-c2cc(F)ccc2F)nc1CN1CCCN(C(=O)c2ccco2)CC1	103	-5	-4	6	98	1.1
Fc1ccc(-c2nnc(CSc3nnc4ccccn34)o2)cc1	124	-26	10	-8	105	2
CCOC(=O)c1ccc(NC(=O)/C=C/c2cccs2)cc1	143*	-51	64	10	95	2.3
CCc1ccc(C2NC(=S)NC3=C2C(=O)CC(C)(C)C3)cc1 (stereo not given)	93	8	13	0	96	0.81
CCn1c2ccccc2c2cc(NC(=O)c3cc(OC)cc(OC)c3)ccc21	97	3	-95	-33	128	4*
CC(C)c1cc(C(=O)Nc2cc(Cl)ccc2O)no1	97	3	139*	4	101	8.6*
Cc1ccccc1-c1cc(-c2ccccc2O)n[nH]1	99	1	158*	-28	126	7.7*
O=C1CC(C(=O)NC2CCCCC2)C2(CCCCC2)O1 (stereo not given)	103	-5	0	28	84	1.2
Nc1ccc2oc(-c3cccs3)nc2c1	149*	-54	85	15	89	2.4
Cc1ccc(/C=N/NC(=O)c2c[nH]c3ccccc23)s1	146*	-51	78	-18	119	3.1
O=C(O)CCN1C(=O)/C(=C\c2ccncc2)SC1=S	96	2	15	6	98	1.1
SMILES	STAT1 activator	STAT1 inh	APP 5'UTR act	STAT3 inh	STAT3 activator	NF-kB expr up
O=C(CCCc1cccs1)Nc1nc2c(s1)CCCC2	106	-7	52	-36	133*	2.2
COc1ccccc1OCC(=O)Nc1ccc(-c2nnc(-c3ccco3)o2)cc1	120	-21	26	-4	106	1.2
CCCCCCCC[n+]1cccc2c3ccccc3ccc21	64	38*	-20	87*	29	2
CCCC(=O)N1CCN(c2ccc(NC(=O)c3ccc([N+](=O)[O-])o3)cc2)CC1	148*	-56	-70	9	96	.
COC(=O)c1[nH]c(=O)c2ccccc2c1OCc1ccccc1	99	2	0	6	99	3.8*
CCc1cc(OCCCSc2nc(C)cc(=O)[nH]2)ccc1Cl	104	-4	19	34	76	2
COc1ccc(C(=O)Nc2nc(C)c(C)s2)cc1OC	139*	-43	104	4	100	1.9
CNC(=S)N/N=C/c1ccc(OCC(=O)Nc2c(C)cc(C)cc2C)c(OC)c1	100	0	9	-38	126	0.43
CC1Cc2ccccc2N1C(=O)CSc1nnc2n1C(C)(C)Cc1ccccc1-2 (stereo not given)	97	3	-8	15	90	1.1
COc1cccc(/C=N/NC(=O)c2cc(-c3cccn3C)n[nH]2)c1	100	0	-2	6	100	1
COc1ccc(C(=O)NNC(=O)CN2CCC(n3nnc4cc(F)ccc43)CC2)cc1	93	8	-8	13	87	1.2
Cc1csc(NC(=O)CSc2nnc(-c3ccccc3)o2)n1	126	-29	136*	-5	111	3.1
O=C(COC(=O)CCC1CCCC1)Nc1ccc(Cl)cc1F	102	-3	-3	-13	107	0.91
CC(C)CC(COCc1ccc(Cl)cc1)N1CCN(C(=O)c2cccc(C(F)(F)F)c2)CCC1=O (stereo not given)	95	5	13	-2	99	1.1
CCn1c2ccccc2c2cc(NC(=O)c3cc(OC)c(OC)c(OC)c3)ccc21	103	-3	-8	-8	116	3.2
O=C(c1cccc(C(F)(F)F)c1)N(c1ccccn1)C1CCCCC1	90	10	-5	9	95	1.2
Cc1nccc(-c2ccc(-n3cnc4ccccc43)cc2)n1	100	0	.	-10	115	0.9
Cc1cc(C(=O)Cn2cc(C(F)(F)F)ccc2=O)c(C)n1-c1ccccc1	102	-2	4	7	93	1.2
c1ccc(-n2ncc3c(N4CCCCC4)ncnc32)cc1	40	66*	115	96*	25	2
O=C(O)c1cccc(NC(=S)N/N=C/c2ccccn2)c1	26	79*	52	91*	27	2.7
Cc1ccc(-c2noc(CSc3ccccc3)n2)cc1	118	-19	170*	0	102	4.4*
CC(=O)c1c(OC(=O)c2ccccc2Br)ccc2c(C)cc(=O)oc12	96	4	-11	10	99	0.88
O=C(O)Cc1ccc(O)c(F)c1	101	-1	-4	15	89	1.5
O=C(N/N=C/c1ccc(Br)o1)c1ccc2c(c1)OCCO2	130*	-32	46	-10	106	3
Cc1cccc2nc(CSCc3ccco3)cn12	135*	-38	114	10	96	2.3

Bioassay records from PubChem.
